Compound activity as filed in PubChem.
Sampled rows, rich in hits. Any-hit rate of the full collection: about 2.7%.
Rev-erbA mod – modulates human Rev-erb alpha binding to DNA; P20393; Rev-erbα–FITC-DNA binding, fluorescence polarization, 90 min; activity, % at 10 µM; hit rate 0.79% among 370,000; AID 1259318;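 active means activity above about 14%, limit read from the data; passing the limit was not always enough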;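 further: 0% = DMSO wells with 35 nM protein and 100% = DMSO wells with 750 nM protein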
NR2E3 ag-1 – activates human NR2E3 receptor. inhibition of corepressor binding, % at 3.98 µM. hit rate 0.35% among 360,000. Q9Y5X4. AID 602229. CHO-S Gal4-NCOR/VP16-NR2E3 two-hybrid, luciferase;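 active means inhibition above the mean of all tested compounds plus 3 SD, cut at about 70% in these data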;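 further: 0% = DMSO with NR2E3 transfected cells and 100% = cells lacking NR2E3 construct; higher means lower luciferase signal from less NR2E3 corepressor binding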
Target sequence (Q9Y5X4 whole entry, looked up, the tested form may be a part): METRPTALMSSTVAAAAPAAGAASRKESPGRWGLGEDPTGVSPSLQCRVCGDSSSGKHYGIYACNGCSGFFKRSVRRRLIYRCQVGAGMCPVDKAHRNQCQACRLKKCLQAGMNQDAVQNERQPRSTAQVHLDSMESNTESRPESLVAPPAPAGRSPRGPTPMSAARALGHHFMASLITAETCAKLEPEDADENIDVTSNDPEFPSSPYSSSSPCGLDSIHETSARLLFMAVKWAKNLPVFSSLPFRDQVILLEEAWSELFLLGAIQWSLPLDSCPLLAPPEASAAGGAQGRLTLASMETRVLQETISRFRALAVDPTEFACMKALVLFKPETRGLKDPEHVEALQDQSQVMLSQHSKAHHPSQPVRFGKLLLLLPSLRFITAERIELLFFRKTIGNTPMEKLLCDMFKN
MC4R antagonist – blocks human MC4R cAMP signaling. inhibition, % at 6.5 µM. hit rate 0.48% among 360,000. MC4R-expressing cells, MTII-stimulated cAMP, LANCE TR-FRET. P32245;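 active means inhibition above its plate's cutoff, the mean of tested wells on that plate plus 3 SD, cut at about 29% in these data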;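 further: 0% = Melanotan II alone and 100% = Melanotan II plus saturating MCL0020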
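Assay system: U2OS-MC4R stable cell line; Also added: Melanotan II; Technique: Eu-cAMP/anti-cAMP TR-FRET, emission 671 nm; Times: 30-min compound, 1-h challenge, 1-h detection, room temperature.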
NR2E3 ag-2 – NR2E3 (human) agonism | GST-NR2E3/biotin-RetCOR TR-FRET, 1536-well | inhibition of corepressor binding, % at 4.78 µM | hit rate 0.12% among 320,000;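 active means percent inhibition above the cutoff of mean plus 3 SD of all tested compounds, set per screening campaign, cut at about 20% in these data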;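 further: 0% = DMSO wells and 100% = biotin wells as full block of FRET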
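Material: NR2E3–RetCOR corepressor complex / Incubation: Compound–protein incubation for 5 h at 4 °C / Dosing: compound at 4.8 µM, single dose / Detection: time-resolved FRET / Benchmarks: high control biotin, low control 0.6% DMSO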
PG9 Ab binder – binds the HIV-1 gp120 antibody PG9. TR-FRET gp120-PG9 antibody binding. inhibition, % at 6.7 µM. hit rate 0.43% among 360,000; in the data active means inhibition above about 8.5%
MC4R barr agon – agonists of human melanocortin 4 receptor (MC4R) beta-arrestin | P32245 | U2OS MC4R beta-arrestin complementation, luminescence; percent of melanotan II response, DMSO zero | activation, % at 8.9 µM | hit rate 0.98% among 360,000 | AID 540308;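 active means activation above a per-plate cutoff, the mean activation of sample wells on that plate plus 3 SD, cut at about 8% in these data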
U2OS cAMP counter – nonselective cAMP signaling inhibitor, MC4R antagonist counter-screen. hit rate 26% among 1,600. shares compounds with MC4R antagonist. parental U2OS, forskolin cAMP, LANCE TR-FRET. inhibition, % at 6.5 µM. AID 602193;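 active means mean inhibition over triplicates above the low-control well mean plus 3 SD, set per campaign, cut at about 13% in these data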;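 further: signal is single emission at 671 nm which falls as cellular cAMP rises; 0% = forskolin-stimulated wells and 100% = buffer without forskolin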
MC4R cAMP antag – human MC4R cAMP antagonism confirmation; inhibition, % at 6.5 µM; MC4R-expressing cells, MTII-stimulated cAMP, TR-FRET; AID 602195; hit rate 27% among 1,600; shares compounds with MC4R antagonist; in the data active means inhibition above about 29%;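 further: 0% = agonist stimulated wells alone and 100% = agonist stimulated wells plus saturating reference antagonist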
The depositor's hits bear a star; / = no result shown; ! = a repeat was not active.

SMILES	Rev-erbA mod	NR2E3 ag-1	MC4R antagonist	NR2E3 ag-2	PG9 Ab binder	MC4R barr agon	U2OS cAMP counter	MC4R cAMP antag
O=C(c1ccc2nccnc2c1)N1CCN(c2cccc(C(F)(F)F)c2)CC1	-8	6	9	1	2	-1	/	/
CS(=O)(=O)N1CCN(c2ccccc2NC(=S)NC(=O)c2cccs2)CC1	-1	-10	30*	3	-1	-1	1	6
CCSc1nnc(NC(=O)c2ccc3c(c2)OCO3)s1	7	-90	9	5	0	2	/	/
O=C(COC(=O)CNS(=O)(=O)c1ccc(F)c(F)c1F)Nc1ccc(OC(F)F)cc1	7	4	29*	-1	-1	-3	9	18
Cc1ccc(O)c(C2=NCCNC(C(F)(F)F)=C2)c1	4	-25	5	7	-1	-2	/	/
O=C(O)CNS(=O)(=O)c1ccc(C2CCCCC2)cc1	-2	-3	32*	1	2	1	2	1
CCc1ccc(CCNC(=O)OC2CC3CC2[C@H]2CCCCN2[C@H]3C)cc1 (some centres undefined)	2	/	/	/	/	/	/	/
CC(=O)c1ccc(-n2c(CCC(=O)O)ccc2-c2ccccc2)cc1	2	-22	20	2	0	-2	/	/
Cc1nn(C)c(Oc2cccc(Cl)c2)c1C#N	4	-1	14	3	0	-2	/	/
CCn1c(=O)c(C(=O)CN(C)Cc2cccc(OC)c2OC)c(N)n(Cc2ccccc2)c1=O	-2	-6	-3	2	0	0	/	/
CNC(C)c1ccc(S(N)(=O)=O)cc1 (centres undefined)	3	19	38*	6	-1	-1	-3	2
CCN(CC)c1ccc(C2Nc3cccc4cccc(c34)N2)c(O)c1	-1	-54	33*	0	-2	0	3	29*
COc1ccc(/C=C(\C#N)C(=O)Nc2cccc3ncccc23)cc1OC	2	8	31*	8	-1	-1	-3	3
Cc1cc(C)cc(N(C(=O)Cc2cccs2)C(C(=O)NC2CCCC2)c2ccc(C)o2)c1 (centres undefined)	2	17	8	0	0	0	/	/
CCS(=O)(=O)c1ccc2oc(Nc3cccc(OC)c3)nc2c1	7	-23	31*	1	-2	1	1	-9
O=Cc1cn(-c2ccccc2)nc1-c1ccccc1	3	-44	14	3	0	1	/	/
CC(C)N1C(=O)NC2(c3ccccc3)N(C)C(=O)N(C)C12c1ccccc1 (centres undefined)	-1	2	7	1	-1	-1	/	/
CCN=C1SC(CC(N)=O)C(=O)N1CC (centres undefined)	-5	13	32*	1	1	2	4	4
CCOc1cc(NC(=S)NCC2CCCO2)c(OCC)cc1NC(=O)c1ccccc1C (centres undefined)	-1	4	30*	1	-1	0	-8	-16
Cc1cccc(-n2ncc3c(NNC(=O)c4ccco4)ncnc32)c1	2	-40	6	2	-1	-7	/	/
CCOC(=O)c1sc(NC(=O)c2ccc3ncsc3c2)nc1C	2	-47	-1	3	0	3	/	/
CC(C)CN(C(=O)COC(=O)c1ccc([N+](=O)[O-])s1)c1c(N)n(Cc2ccccc2)c(=O)[nH]c1=O	6	5	1	2	-4	0	/	/
Cc1nn(CC(=O)Nc2ccccn2)c(C)c1Br	5	-12	32*	-2	0	2	2	-1
COc1cc(/C=C2\SC(=S)N(CC(=O)O)C2=O)ccc1OC(=O)c1ccco1	15	-17	19	3	0	-2	/	/
COc1ccc(-c2cc(C(=O)N(C)CC(=O)Nc3ccccc3C(F)(F)F)c3ccccc3n2)cc1OC	-3	12	31*	/	2	-1	2	12
SMILES	Rev-erbA mod	NR2E3 ag-1	MC4R antagonist	NR2E3 ag-2	PG9 Ab binder	MC4R barr agon	U2OS cAMP counter	MC4R cAMP antag
CN(C)CCN(Cc1ccc(Cl)cc1)c1ccccn1	1	-20	-1	4	-5	-1	/	/
CCCCC(CC)CN=C(N)NC(N)=NCCCCCCN=C(N)NC(N)=NCC(CC)CCCC (centres undefined)	/	90*	69*	-1	/	3	55*	90*
COc1cc(NS(=O)(=O)c2ccc(NC(=O)COc3cccc(C)c3)cc2)nc(OC)n1	-6	6	6	0	0	0	/	/
COc1ccc(Oc2c(Cl)cnn(-c3ccc(F)cc3)c2=O)cc1	4	-5	58*	0	1	-3	40*	73*
COc1cc(NC(C)=O)ccc1-c1cc2ccccc2oc1=O	-8	-23	14	1	0	-1	/	/
CCOc1ccc(/C=C/[N+](=O)[O-])c2ccccc12	/	-8	41*	-2	/	-5	12	-20
CN(C)S(=O)(=O)c1ccc(-c2csc(N/N=C/c3ccc(O)cc3)n2)cc1	0	-19	32*	1	-3	9.8*	1	29*
Nc1cccnc1Oc1ccc(F)cc1	-2	-14	5	-1	-1	-1	/	/
Cn1ccnc1C(=O)c1cc(SCC(=O)NC2CC2)nc2ccccc12	-3	-26	9	0	1	-3	/	/
Cc1cc(C(=O)CCl)c(C)n1CCc1ccc(F)cc1	-2	-3	31*	1	-2	8	12	33*
CN[C@@H]1[C@@H](O[C@H]2O[C@H](CO)[C@@H](N)[C@H](O)[C@H]2O)O[C@H]2C[C@@H](N)[C@H](O[C@H]3[C@H](O)[C@@H](O)[C@H](N)C[C@@H]3N)O[C@@H]2[C@@H]1O	1	/	/	/	/	/	/	/
Cc1cccc(C)c1NC(=O)c1sc(N)nc1-c1ccccc1	1	3	30*	2	2	1	-3	5
CCC(CC)C(=O)N(C)c1c(C)nc2c(OCC(=O)N(C)C)cccn12	0	-34	1	/	-1	-1	/	/
Cn1c(=O)c2[nH]c(NN=Cc3ccc(Br)cc3)nc2n(C)c1=O	-23	-8	13	/	-4	-2	/	/
